This note sets out measurements from publication PMC6917914 (Nature chemical biology, 2019).

pKi: −log10 of the molar value. “Also recorded” adds a separate entry of the source.

One assay concerns the target DCAF15 (Homo sapiens, UniProt Q66K64). As to the kind of experiment: TR-FRET competition assay: displacement of BodipyFL-E7820 from DCAF15. Type of assay: binding. The conditions noted are these: for DCAF15 binding, in words: relative to E7820. For orientation: Time-resolved FRET reads energy transfer from a long-lived donor to a nearby acceptor.
The next assay has as its target T1, RBM39RRM2-biotin (Homo sapiens, UniProt Q14498).
T1 sequence (Q14498 245-332): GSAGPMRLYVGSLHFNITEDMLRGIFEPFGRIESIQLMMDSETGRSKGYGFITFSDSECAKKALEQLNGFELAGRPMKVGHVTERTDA
Briefly: TR-FRET titration of BodipyFL-E7820 probe to RBM39RRM2-biotin. The class given is binding. The conditions noted are these: probe titrated to RBM39RRM2-biotin. The essentials:
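RBM39RRM2 was Avi-tagged and biotinylated in vitro with BirA, then gel-filtered. It was mixed with 2 nM terbium-streptavidin in Tris pH 8.0/NaCl/Pluronic F-68/BSA buffer. Increasing BodipyFL-E7820 probe was added at 2% DMSO, 15 min room temperature. The 520/490 nm ratio without protein was subtracted, and KD came from a one-site specific-binding fit. Three independent replicates.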

On to `N#Cc1cccc(S(=O)(=O)Nc2cccc3c(C#N)c[nH]c23)c1` [desmethyl-E7820], for which the “DCAF15 binding, in words” value on DCAF15 is listed as “significant loss of DCAF15 binding”.

With `NS(=O)(=O)c1ccc(S(=O)(=O)Nc2cccc3c(Cl)c[nH]c23)cc1` [indisulam], at DCAF15, the pKi (in general, the Ki on a negative log10 scale, so that one unit is a factor of ten) was less than 4.30 and the “DCAF15 binding, in words” value was “significant loss of DCAF15 binding; also recorded: significant loss in affinity for DCAF15”.

With `Cc1cc(C)n2c1C=C1C=CC(CCC(=O)NCCCCCCOc3ccc(S(=O)(=O)Nc4ccc(C)c5c(C#N)c[nH]c45)cc3C#N)=[N+]1[B-]2(F)F` [BodipyFL-E7820, N-(6-(2-cyano-4-(N-(3-cyano-4-methyl-1H-indol-7-yl)sulfamoyl)phenoxy)hexyl)-3-(5,5-difluoro-7,9-dimethyl-5H-5λ^4,6λ^4-dipyrrolo[1,2-c:2',1'-f][1,3,2]diazaborinin-3-yl)propanamide], the “compound binding to RBM39” value at RBM39RRM2-biotin is listed as “only observed for DDB1ΔB-DCAF15biotin”.
